Results published in ChEMBL document CHEMBL1177662, “Anti-influenza activity of phenethylphenylphthalimide analogs derived from thalidomide” (Bioorg Med Chem, 2010).
Active and inactive are the calls of the source. The calls are words filed in the database; no cut-off is given here.

Legend:
[1] = target: Polymerase acidic protein (Influenza A virus (A/Puerto Rico/8/1934(H1N1))) (UniProt P03433); experiment: Inhibition of Influenza A (A/PR/8/34/ (H1N1)) RNA polymerase acidin protein endonuclease PA domain assessed as M13mp18 ss DNA at 1 uM
Method in brief: (§1)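 Recombinant His-tagged PA N-terminal endonuclease domain (residues 1–220), expressed in E. coli and purified by Ni-agarose and anion exchange. 0.35 μg (about 0.1 μM final) in 100 μl buffer at pH 7.3, with 1 μg M13mp18 circular ssDNA substrate and compound at 1 or 10 μM. A no-enzyme control was included. Digestion read by agarose electrophoresis with ethidium bromide staining.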

[2] = target: Polymerase acidic protein (Influenza A virus (A/Puerto Rico/8/1934(H1N1))) (UniProt P03433); experiment: Inhibition of Influenza A (A/PR/8/34/ (H1N1)) RNA polymerase acidin protein endonuclease PA domain assessed as M13mp18 ss DNA at 10 uM; method in brief: as §1
[3] = Cytotoxicity against dog MDCK cells; type: cell-based, Canis lupus familiaris
Method in brief: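 Confluent MDCK monolayers (MEM, 10% FBS, 37 °C) exposed without virus to compound (0.63–80 μM, DMSO vehicle), premixed with trypsin 30 min at 37 °C. Incubated 4 days at 34 °C, 5% CO2. Formaldehyde fixation, naphthol blue black staining of viable cells, OD630 read. Triplicate; CC50 estimated from dose–response curve.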

[4] = test system: Influenza A virus; experiment: Antiviral activity against Influenza A (A/PR/8/34/ (H1N1)) infected in MDCK cells assessed as inhibition of virus-induced cell death; type: functional, organism-based; conditions: A/Puerto Rico/8/1934(H1N1)
Method in brief: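 Confluent MDCK monolayers (MEM, 10% FBS, 37 °C). Compound (0.63–80 μM, DMSO vehicle) premixed with 100 TCID50 H1N1 PR8 plus trypsin for 30 min at 37 °C, then added to PBS-washed cells. Incubated 4 days at 34 °C, 5% CO2. Formaldehyde-fixed, naphthol blue black stain, OD630 read. Viability scaled to mock (100%) and virus-only (0%) wells. Triplicate; EC50 estimated from dose–response curve.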

Which results are given for `O=C1c2c(Cl)c(Cl)c(Cl)c(Cl)c2C(=O)N1c1ccc(CCc2cccc(O)c2)cc1`?
inhibition [1]: inactive; inhibition [2]: inactive

For `COc1ccc(CCc2ccccc2N2C(=O)c3ccccc3C2=O)cc1OC`, which CC50 [3] is on record?
The CC50 was > 80 µM.

What about the inhibition [2] of the same compound?
The inhibition was “inactive”.

And the EC50 [4]?
Its EC50 is > 80 µM.

For `O=C1c2c(Cl)c(Cl)c(Cl)c(Cl)c2C(=O)N1c1ccc(/C=C/c2ccccc2)cc1`, which inhibition [1] is on record?
The inhibition was “inactive”.

And the inhibition [2]?
Its inhibition is “inactive”.

Which results are given for `O=C1c2c(Cl)c(Cl)c(Cl)c(Cl)c2C(=O)N1c1ccccc1CCc1ccccc1`?
inhibition [1]: inactive; inhibition [2]: inactive

What does the source list for `COc1ccc(CCc2ccc(N3C(=O)c4c(Cl)c(Cl)c(Cl)c(Cl)c4C3=O)cc2)cc1OC`?
inhibition [1]: inactive; inhibition [2]: inactive

Which inhibition [1] does the source give for `COc1cccc(CCc2ccc(N3C(=O)c4ccccc4C3=O)cc2)c1` here?
Its inhibition is “inactive”.

What about the inhibition [2] of the same compound?
The inhibition was “inactive”.

Which inhibition [1] does the source give for `O=C1c2ccccc2C(=O)N1c1ccc(/C=C/c2ccccc2)cc1` here?
The inhibition was “inactive”.

What about the inhibition [2] of the same compound?
Its inhibition is “inactive”.

For `COc1cccc(CCc2cccc(N3C(=O)c4c(Cl)c(Cl)c(Cl)c(Cl)c4C3=O)c2)c1`, which inhibition [1] is on record?
Its inhibition is “inactive”.

And the inhibition [2]?
Its inhibition is “inactive”.

What does the source list for `COc1ccc(CCc2ccccc2N2C(=O)c3c(Cl)c(Cl)c(Cl)c(Cl)c3C2=O)cc1OC`?
inhibition [1]: inactive; inhibition [2]: inactive

Which inhibition [1] does the source give for `COc1ccc(CCc2ccc(N3C(=O)c4ccccc4C3=O)cc2)cc1` here?
Its inhibition is “inactive”.

And the inhibition [2]?
The inhibition was “inactive”.

For `O=C1c2ccccc2C(=O)N1c1cccc(CCc2ccc(O)c(O)c2)c1`, which inhibition [1] is on record?
Its inhibition is “inactive”.

What about the inhibition [2] of the same compound?
Its inhibition is “Active”.

And the EC50 [4]?
Its EC50 is 26 µM.

Which inhibition [1] does the source give for `O=C1c2c(Cl)c(Cl)c(Cl)c(Cl)c2C(=O)N1c1cccc(CCc2ccccc2)c1` here?
Its inhibition is “inactive”.

And the inhibition [2]?
Its inhibition is “inactive”.

What does the source list for `COc1ccc(CCc2ccc(N3C(=O)c4c(Cl)c(Cl)c(Cl)c(Cl)c4C3=O)cc2)cc1`?
inhibition [1]: inactive; inhibition [2]: inactive

Which inhibition [1] does the source give for `COc1ccc(CCc2cccc(N3C(=O)c4c(Cl)c(Cl)c(Cl)c(Cl)c4C3=O)c2)cc1OC` here?
The inhibition was “inactive”.

And the inhibition [2]?
The inhibition was “inactive”.

With `O=C1c2c(Cl)c(Cl)c(Cl)c(Cl)c2C(=O)N1c1cccc(/C=C/c2ccc(O)c(O)c2)c1` as the compound, how does the inhibition [1] read?
Its inhibition is “inactive”.

And the inhibition [2]?
The inhibition was “inactive”.

For `O=C1c2c(Cl)c(Cl)c(Cl)c(Cl)c2C(=O)N1c1cccc(CCc2ccc(O)cc2)c1`, which inhibition [1] is on record?
The inhibition was “inactive”.

What about the inhibition [2] of the same compound?
The inhibition was “inactive”.

For `O=C1c2ccccc2C(=O)N1c1ccccc1CCc1ccccc1`, which inhibition [1] is on record?
The inhibition was “inactive”.

What about the inhibition [2] of the same compound?
The inhibition was “inactive”.

Which results are given for `COc1ccc(CCc2cccc(N3C(=O)c4ccccc4C3=O)c2)cc1OC`?
inhibition [1]: inactive; inhibition [2]: inactive

For `O=C1c2ccccc2C(=O)N1c1ccccc1CCc1ccc(O)c(O)c1`, which CC50 [3] is on record?
The CC50 was > 80 µM.

And the inhibition [1]?
The inhibition was “inactive”.

And the inhibition [2]?
The inhibition was “Active”.

And the EC50 [4]?
Its EC50 is 48 µM.

For `O=C1c2ccccc2C(=O)N1c1ccc(CCc2cccc(O)c2)cc1`, which CC50 [3] is on record?
Its CC50 is > 80 µM.

And the inhibition [1]?
Its inhibition is “inactive”.

What about the inhibition [2] of the same compound?
The inhibition was “inactive”.

What about the EC50 [4] of the same compound?
The EC50 was > 80 µM.

With `O=C1c2c(Cl)c(Cl)c(Cl)c(Cl)c2C(=O)N1c1cccc(CCc2ccc(O)c(O)c2)c1` as the compound, how does the CC50 [3] read?
Its CC50 is 44 µM.

What about the inhibition [1] of the same compound?
Its inhibition is “inactive”.

And the inhibition [2]?
Its inhibition is “inactive”.

And the EC50 [4]?
The EC50 was > 80 µM.

With `O=C1c2c(Cl)c(Cl)c(Cl)c(Cl)c2C(=O)N1c1ccc(/C=C\c2ccccc2)cc1` as the compound, how does the inhibition [1] read?
Its inhibition is “inactive”.

What about the inhibition [2] of the same compound?
The inhibition was “inactive”.

For `O=C1c2c(Cl)c(Cl)c(Cl)c(Cl)c2C(=O)N1c1ccc(CCc2ccc(O)c(O)c2)cc1`, which CC50 [3] is on record?
The CC50 was > 80 µM.

What about the inhibition [1] of the same compound?
The inhibition was “inactive”.

What about the inhibition [2] of the same compound?
The inhibition was “inactive”.

What about the EC50 [4] of the same compound?
Its EC50 is 24 µM.

For `O=C1c2ccccc2C(=O)N1c1ccc(CCc2ccccc2)cc1`, which inhibition [1] is on record?
The inhibition was “inactive”.

What about the inhibition [2] of the same compound?
Its inhibition is “inactive”.

Which inhibition [1] does the source give for `O=C1c2c(Cl)c(Cl)c(Cl)c(Cl)c2C(=O)N1c1cccc(CCc2cccc(O)c2)c1` here?
The inhibition was “inactive”.

What about the inhibition [2] of the same compound?
The inhibition was “inactive”.

For `O=C1c2c(Cl)c(Cl)c(Cl)c(Cl)c2C(=O)N1c1cccc(/C=C/c2ccccc2)c1`, which inhibition [1] is on record?
Its inhibition is “inactive”.

And the inhibition [2]?
Its inhibition is “inactive”.

Which inhibition [1] does the source give for `O=C1c2ccccc2C(=O)N1c1ccc(/C=C/c2ccc(O)c(O)c2)cc1` here?
Its inhibition is “inactive”.

And the inhibition [2]?
The inhibition was “inactive”.

With `O=C1c2c(Cl)c(Cl)c(Cl)c(Cl)c2C(=O)N1c1ccccc1CCc1ccc(O)c(O)c1` as the compound, how does the inhibition [1] read?
Its inhibition is “inactive”.

What about the inhibition [2] of the same compound?
Its inhibition is “inactive”.

Which results are given for `O=C1c2c(Cl)c(Cl)c(Cl)c(Cl)c2C(=O)N1c1ccc(CCc2ccc(O)cc2)cc1`?
inhibition [1]: inactive; inhibition [2]: inactive

Which results are given for `COc1ccc(/C=C/c2cccc(N3C(=O)c4c(Cl)c(Cl)c(Cl)c(Cl)c4C3=O)c2)cc1OC`?
inhibition [1]: inactive; inhibition [2]: inactive

With `COc1ccc(CCc2cccc(N3C(=O)c4c(Cl)c(Cl)c(Cl)c(Cl)c4C3=O)c2)cc1` as the compound, how does the inhibition [1] read?
The inhibition was “inactive”.

What about the inhibition [2] of the same compound?
The inhibition was “inactive”.

Which results are given for `O=C1c2c(Cl)c(Cl)c(Cl)c(Cl)c2C(=O)N1c1ccc(CCc2ccccc2)cc1`?
inhibition [1]: inactive; inhibition [2]: inactive

With `COc1ccc(/C=C/c2ccc(N3C(=O)c4c(Cl)c(Cl)c(Cl)c(Cl)c4C3=O)cc2)cc1OC` as the compound, how does the inhibition [1] read?
Its inhibition is “inactive”.

What about the inhibition [2] of the same compound?
Its inhibition is “inactive”.

With `COc1cccc(CCc2ccc(N3C(=O)c4c(Cl)c(Cl)c(Cl)c(Cl)c4C3=O)cc2)c1` as the compound, how does the inhibition [1] read?
Its inhibition is “inactive”.

And the inhibition [2]?
The inhibition was “inactive”.

For `O=C1c2ccccc2C(=O)N1c1ccc(CCc2ccc(O)cc2)cc1`, which inhibition [1] is on record?
Its inhibition is “inactive”.

And the inhibition [2]?
The inhibition was “inactive”.

With `COc1ccc(CCc2ccc(N3C(=O)c4ccccc4C3=O)cc2)cc1OC` as the compound, how does the inhibition [1] read?
The inhibition was “inactive”.

And the inhibition [2]?
The inhibition was “inactive”.

For `O=C1c2c(Cl)c(Cl)c(Cl)c(Cl)c2C(=O)N1c1cccc(/C=C\c2ccccc2)c1`, which inhibition [1] is on record?
The inhibition was “inactive”.

What about the inhibition [2] of the same compound?
The inhibition was “inactive”.
